# Screening results deposited in PubChem BioAssay by Sanford-Burnham Center for Chemical Genomics.
# Hits are enriched below; roughly 1.5% of the tested compounds scored in any of these assays.
# EBI2 block: EBI2 receptor antagonists, beta-arrestin recruitment, primary screen, cell-based, luminescence, 7a,25-OHC stimulation, uHTS; G-protein coupled receptor 183 (Homo sapiens), P32249; 7a,25-OHC stimulated; inhibition, % at 5 µM; 360,000 tested, 0.81% active; in the data active = inhibition above about 38%;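 note: enzyme fragment complementation signal reports receptor beta-arrestin coupling in cells; 0% = agonist plus DMSO wells and 100% = wells without agonist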
# Target sequence (P32249 whole entry, looked up, the tested form may be a part): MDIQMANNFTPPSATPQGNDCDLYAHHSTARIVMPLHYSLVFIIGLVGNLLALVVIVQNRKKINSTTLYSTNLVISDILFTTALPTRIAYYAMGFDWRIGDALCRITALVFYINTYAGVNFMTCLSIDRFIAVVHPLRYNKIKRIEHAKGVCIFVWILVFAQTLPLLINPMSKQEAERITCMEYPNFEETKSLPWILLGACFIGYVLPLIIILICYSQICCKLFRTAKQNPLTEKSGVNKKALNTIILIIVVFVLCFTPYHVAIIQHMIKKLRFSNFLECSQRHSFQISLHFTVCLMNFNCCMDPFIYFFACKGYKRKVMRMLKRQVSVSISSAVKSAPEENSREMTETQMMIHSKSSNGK
# APJ agonist: agonists of human apelin receptor APJ, primary screen, CHO-K1 cells, PathHunter beta-arrestin, luminescence; P35414; 0% DMSO wells, 100% apelin; activation, % at 20 µM; 330,000 tested, 0.11% active;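 active = activation more than six SD over the plate average, tested at 20 µM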;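 note: 0% = DMSO alone and 100% = apelin-13 at 10 nM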
#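 Assay system: CHO-K1 cells stably expressing ProLink-tagged human APJ and arrestin–beta-gal acceptor. Compound dosing: 20 µM single point, 1% DMSO. Times: 16-18 h seeding, 90 min dark compound exposure, 60 min detection. Detection: beta-gal luminescence. Evaluation: APJ–arrestin association signal. Controls: negative DMSO alone, positive Apelin-13 at 10 nM.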
# CXCR6 inh: CXCR6 receptor inhibitors, primary screen, cell-based, beta-arrestin, luminescence, CHO-K1 PathHunter, 1536-well. inhibition, % at 20 µM. 360,000 tested, 0.36% active. AID 602244, 2012; in the data active = inhibition above about 34%, passing the limit was not always enough;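 note: antagonist mode with CXCL16 agonist at 10 nM final; 0% = 10 nM CXCL16 with DMSO and 100% = unstimulated wells without agonist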
# Target sequence (O00574 whole entry, looked up): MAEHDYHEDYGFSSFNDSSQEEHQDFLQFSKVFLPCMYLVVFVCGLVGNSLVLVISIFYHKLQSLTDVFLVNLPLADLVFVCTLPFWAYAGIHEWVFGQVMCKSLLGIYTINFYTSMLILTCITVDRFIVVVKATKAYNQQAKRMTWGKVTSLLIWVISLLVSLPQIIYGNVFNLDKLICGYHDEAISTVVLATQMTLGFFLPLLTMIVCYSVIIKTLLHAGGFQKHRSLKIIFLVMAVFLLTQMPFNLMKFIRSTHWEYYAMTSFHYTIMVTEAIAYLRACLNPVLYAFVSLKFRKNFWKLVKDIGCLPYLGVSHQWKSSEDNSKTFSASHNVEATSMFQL
# CCR6 antag: CCR6 receptor antagonists, primary screen, cell-based, CHO-K1, luminescence, beta-arrestin, uHTS | inhibition, % at 20 µM | CHO-K1 CCR6 PathHunter beta-arrestin, CCL20-stimulated | 340,000 tested, 0.49% active | C-C chemokine receptor type 6 (Homo sapiens), P51684;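 active = compounds whose inhibition of the agonist-driven luminescence signal at 20 µM reaches about 50%, limit read from the data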;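 note: cells stimulated with CCL20 at 14 nM final; plate controls were DMSO with CCL20 for no effect and DMSO without agonist for full effect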
# APJ antag: antagonists of human apelin receptor APJ, primary screen, CHO-K1 cells, beta-arrestin complementation, luminescence; 330,000 tested, 0.32% active; inhibition, % at 20 µM;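 active = inhibition above about 40% at 20 µM, limit read from the data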;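 note: cells challenged with 10 nM apelin-13 agonist together with compound; plate controls were apelin-13 plus DMSO wells for no effect and DMSO wells lacking apelin-13 for full effect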
# EBI2 antag conf: EBI2 antagonist hit retest, beta-arrestin, confirmation, cell-based, single concentration, luminescence, 7a,25-OHC stimulation; shares compounds with EBI2 block; 7a,25-OHC antagonism; inhibition, % at 5 µM; 2,400 tested, 29% active; AID 651997, 2013;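 active = inhibition of at least 50%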
# EBI2 agonist: EBI2 agonist activity of antagonist hits, confirmation, counter-screen for EBI2 antagonist project, cell-based, single concentration, agonist mode, luminescence | shares compounds with EBI2 block | EBI2-expressing cells, 60 min; 0% vehicle, 100% 7α,25-dihydroxycholesterol control | activation, % at 5 µM | 2,400 tested, under 10 active;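 active = activation of at least 50%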
# bGal cs: E. coli beta-galactosidase enzyme inhibition, confirmation, counter-screen for EBI2 antagonist project, biochemical, luminescence, single concentration; shares compounds with EBI2 block; purified beta-galactosidase, luminescent Galacton Star, 15 min; inhibition, % at 5 µM; 2,400 tested, 1% active; AID 652176, 2013;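 active = replicate-average signal at least 3 plate SD below neutral wells, shown as high inhibition, flagging enzyme-inhibiting false positives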;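 note: 0% = DMSO wells with enzyme and 100% = wells lacking enzyme; higher means stronger loss of beta-gal luminescence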
# * hit, by the source's call; x = no result given.
SMILES,EBI2 block,APJ agonist,CXCR6 inh,CCR6 antag,APJ antag,EBI2 antag conf,EBI2 agonist,bGal cs
CCOc1ccc(NC(=S)Nc2ccccc2C2CC2)cc1,59.6*,-3.9,-2.4,8.4,-0.4,32.4,1.5,5.2
COC(=O)C1(Cc2cc(-c3ccc(Cl)cc3)no2)CCN(C(=O)OC(C)(C)C)CC1,-0.3,-3.5,-2.7,12.2,-50.3,x,x,x
Cc1ccc(OCc2nnc(N)s2)cc1C,-4.7,0.6,3.0,-0.8,-5.9,x,x,x
O=C(c1cc2cc(Br)ccc2o1)N1CCCCC1,57.5*,-3.5,-5.8,16.0,6.3,16.9,-0.3,-8.4
CC(C)c1cc(C(=O)N2CCN(C(c3ccccc3)c3ccccc3)CC2)no1,20.3,-2.3,21.9,10.2,-3.3,x,x,x
O=C(Nc1ccc2c(c1)OCCO2)C(CCc1ccccc1)N1CCN(C/C=C/c2ccccc2)CC1 (centres undefined),43.7*,x,3.5,x,x,19.4,-1.3,-7.3
CCC(=O)NC(Nc1sc2c(c1C(=O)OC)CCC2)C(Cl)(Cl)Cl (centres undefined),24.5,-2.5,-4.2,2.2,-1.2,x,x,x
Cc1ccc(S(=O)(=O)NCC(=O)OCc2nnc(-c3ccccc3)o2)cc1,5.0,-1.8,-4.2,-1.7,5.8,x,x,x
O=C(Cc1ccccc1)c1ccccc1C(=O)N1CCCCC1,-2.8,-3.3,-9.6,6.0,14.0,x,x,x
Cc1ccc(S(=O)(=O)N(C)C)cc1NC(=O)CSc1nncs1,2.4,-2.9,-7.1,6.3,4.7,x,x,x
O=C(/C=C/c1ccc(OCCCF)cc1)NCc1ccc(Cl)c(Cl)c1,44.3*,3.4,-1.0,9.8,-7.0,39.9,0.1,5.2
O=C(O)[C@@H]1[C@@H]2C[C@@H]2CN1c1ncccc1[N+](=O)[O-],7.9,-1.1,1.1,-0.2,-26.6,x,x,x
COc1ccc(/C=N/NC(=O)CSc2nnc(CCCc3ccc(OC)c(C)c3)o2)cc1,47.3*,0.2,-5.0,10.9,-7.3,15.8,-0.9,-10.7
O=C(N/N=C/c1ccc(O)c([N+](=O)[O-])c1)C(O)(c1ccccc1)c1ccccc1,3.2,-6.0,14.4,16.6,27.7,x,x,x
CC1CCCCC1NC(=O)CN1CCC(NC(=O)C(C)(C)C)CC1 (centres undefined),-2.8,x,3.5,x,x,x,x,x
CCCCN(Cc1ccco1)C(=O)Cn1ncc2c(=O)oc3ccc(C)cc3c21,86.1*,-0.2,-5.4,12.0,-12.6,49.0,1.5,2.7
CCOC(=O)c1c(C=O)c2sc(C)cc2n1C,-5.7,-4.4,1.3,16.2,4.1,x,x,x
O=C(Nc1ccc(S(=O)(=O)N2CCCC2)cc1)C1CC(=O)N(CCc2ccccc2)C1 (centres undefined),16.2,x,9.5,x,x,x,x,x
Cc1ccc(C)c(N2CCN(C(=O)c3ccc4nsnc4c3)CC2)c1,47.1*,-4.5,7.2,11.4,-8.3,12.6,-0.4,-4.5
OC(COCc1ccccc1)CN1CCN(Cc2ccc3c(c2)OCO3)CC1 (centres undefined),-4.3,-2.5,-1.5,7.8,4.0,x,x,x
O=C(COc1ccccc1)NCC(=O)N/N=C/c1ccc(Br)cc1,37.9*,7.7,-3.5,7.8,-2.7,13.9,-1.1,-12.9
Cc1ccc2oc(=O)c3cnn(CC(=O)N4CCCCC4C)c3c2c1 (centres undefined),19.7,-2.9,-2.5,3.2,11.2,x,x,x
O=C(c1cc2ccccc2o1)N1CCN(c2ncccn2)CC1,59.0*,-4.1,-2.5,5.3,-0.7,33.8,-0.8,-11.1
CCOc1ccc(-c2ccc(C3=CC(=O)C[C@H](c4ccc(F)cc4)C3)cc2)cc1,-1.6,x,-5.2,x,x,x,x,x
COc1cccc(Oc2nc(-c3ccncc3)nc3ccccc23)c1,44.1*,1.0,6.2,9.8,-11.3,5.2,0.8,9.4
SMILES,EBI2 block,APJ agonist,CXCR6 inh,CCR6 antag,APJ antag,EBI2 antag conf,EBI2 agonist,bGal cs
COc1ccccc1N1CCN(C(=O)c2cc3cc(C)ccc3[nH]2)CC1,93.5*,-3.6,-5.9,6.1,13.3,80.1*,1.0,2.6
CCCCc1ccc(NC(=O)CSc2nnc(C)c(=O)n2N)cc1,-3.7,2.1,-0.9,4.4,-1.0,x,x,x
Cc1ccc2[nH]c(C(=O)N3CCN(C=O)CC3)cc2c1,75.5*,-1.6,-4.5,-8.9,-0.6,27.7,0.6,9.6
COc1cc(NC(=O)c2cc3nc(C4CC4)cc(C(F)(F)F)n3n2)c(OC)cc1Cl,37.6*,-1.6,4.0,7.9,-9.8,7.1,-1.4,-11.4
CCOC(=O)/C(C#N)=N/Nc1c(C)n(C)n(-c2ccccc2)c1=O,7.9,-1.3,11.1,17.2,12.8,x,x,x
Cc1cc(NC(=O)CN2CC(C)OC(C)C2)n(-c2nc3ccccc3s2)n1 (centres undefined),18.0,-1.5,4.5,8.4,20.8,x,x,x
CCN(c1ccccc1)S(=O)(=O)c1ccc2[nH]c(=O)c(=O)[nH]c2c1,-9.3,0.3,7.0,2.0,9.0,x,x,x
COc1ccc(CN(C)C(=O)Cc2c[nH]c3ccccc23)cc1,52.4*,-1.2,-3.6,11.2,1.8,31.2,-0.3,-8.8
COc1ccccc1N1CCN(C(=O)c2oc3cc(C)c(C)cc3c2C)CC1,59.4*,x,-3.8,12.4,x,31.8,0.5,8.3
CCN1CCN(C(=O)c2cc3cc(F)ccc3[nH]2)CC1,55.2*,-0.8,4.8,-2.4,8.5,28.0,0.8,2.0
CCOC(=O)C1=C(c2ccccc2)Nc2ncnn2C1c1ccc(C(=O)O)cc1 (centres undefined),3.6,4.9,-7.7,3.9,9.0,x,x,x
Cc1ccc(C2CCN(C(=O)Nc3ccccc3)C2)cc1 (centres undefined),60.3*,-1.7,0.5,2.5,4.2,47.4,-0.6,7.4
O=C(O)/C=C/C(=O)NC1CCCCCCCCCCC1,-19.8,-5.4,-4.7,-10.1,11.8,x,x,x
CCC1CSC(Nc2ccc(C(=O)/C=C/c3ccc(Br)cc3)cc2)=N1 (centres undefined),60.8*,-4.7,3.2,15.3,9.3,54.8*,0.8,1.1
